Rows were chosen to be rich in hits. Some 2% of all compounds tested hit in one or more screens of this group.
XiGFP reactiv = reactivates the inactive X chromosome in mouse fibroblasts; activation, % at 7.58 µM; XiGFP mouse fibroblasts, % GFP-positive cells imaging, 3 d; cells co-treated with 5-aza-dC sensitizer; scaled so ellipticine positive control = 100%; AID 743238; 0.055% of 360,000 active;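 active means mean normalized replicate activation at least 10% and every replicate at or above 10%; inconclusive means only one of the two criteria met; inactive means mean below 10% and not all replicates reach 10%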;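 further: 0% = median of on-plate neutral control wells and 100% = ellipticine 6 µM median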
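System: 68-5-11 XiGFP fibroblast line; Timing: 3 days compound exposure; Compound dosing: one concentration, pinned; Benchmarks: positive control ellipticine, 6 µM final; Buffer or medium: DMEM containing 5-aza-dC.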
CaV13 FRET inh = Primary screen for inhibitors of IQ motif and Ca2+-dependent inactivation inhibitor domain binding in CACNA1D, Förster resonance energy transfer in living cells, …; inhibition, % at 12.3 µM; HEK cells, CFP/YFP FRET ICDI-IQ, plate reader, 10 min; percent FRET-ratio fall versus neutral wells; 0.098% of 340,000 active;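 active means mean replicate inhibition of at least 30% and at least 1% of replicates passing that level; inconclusive means only one of the two criteria is met; inactive means neither criterion is met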;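 further: 0% = median of the neutral control wells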
LGR2 antag = inhibitors of bursicon-induced Drosophila LGR2 receptor cAMP signaling; HEK293 LGR2, CRE-luciferase, bursicon-stimulated, 4 h; inhibition, % at 9.99 µM; 0.35% of 380,000 active; AID 720647;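 active means drop in luminescence signal, shown as inhibition above about 50% in the replicate tests, limit read from the data, passing the limit was not always enough; inconclusive means probably only some replicates passing the limit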;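 further: agonist challenge used bursicon conditioned medium at about half maximal strength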
TROY NFkB inh = TROY signaling inhibition; Q293 LMP1-TROYcd NF-kB luciferase reporter, 4 h; inhibition, % at 10 µM; 0.98% of 360,000 active;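 active means compounds whose plate-normalised and pattern-corrected inhibition of the luciferase reporter signal at the single screening dose is 50% or more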
TWEAK Fn14 block = TWEAK-Fn14 signaling inhibition. TWEAK-stimulated Fn14 reporter cells, luciferase luminescence, 8 h. inhibition, % at 10 µM. 2% of 360,000 active. AID 1159606; in the data active means inhibition above about 50%
The depositor's hits bear a star; ? = inconclusive; . = not tested or not shown.

SMILES	XiGFP reactiv	CaV13 FRET inh	LGR2 antag	TROY NFkB inh	TWEAK Fn14 block
CC(=O)NC(Nc1c(C)n(C)n(-c2ccccc2)c1=O)C(Cl)(Cl)Cl (configuration not stated)	0	-1	1	63*	-1
O=C(c1ccccc1)N1CC2(C1)[C@@H](c1ccccc1)[C@@H](CO)N2Cc1cccnc1	0	.	.	.	.
O=C(C[n+]1cc(-c2ccc(Cl)cc2)n2c1CCC2)N1c2ccccc2Sc2ccccc21	0	-5	8	7	9
CCOc1ccc(C2CC(c3c(O)c4ccccc4oc3=O)=NN2c2ccccc2)cc1OC (configuration not stated)	1	165*	-1	11	0
C[C@H]1CN([C@@H](C)CO)S(=O)(=O)c2ccc(-c3cccnc3)cc2O[C@@H]1CN(C)Cc1ccccn1	0	.	1	.	.
c1ccc2c(c1)cnc1ccccc12	0	2	-6	1	7
COc1cccc2sc(Nc3nc4ccc(NC(C)=O)cc4s3)nc12	1	-4	.	-40	51*
CC(=O)c1c(C)[nH]c(C(=O)O)c1C	0	-4	17	11	13
CS(=O)(=O)N1[C@@H](C#N)[C@H](c2ccc(C#Cc3cccc(F)c3)cc2)[C@@H]1CO	0	.	-30	.	.
Cc1ccc(-c2cc(=O)c3ccccc3[nH]2)cc1	0	-10	-41	-62	0
C[C@H]1CN([C@@H](C)CO)C(=O)c2cc(NC(=O)Nc3ccc4c(c3)OCO4)ccc2O[C@H]1CN(C)Cc1ccc(-c2ccccc2)cc1	0	.	5	.	.
COc1ccc(-c2cc3nc(NCc4ccc(N(C)C)cc4)n(C)c(=O)c3s2)cc1OC	0	-7	74*	26	80*
O=C(C1CCN(S(=O)(=O)c2cccc3cccnc23)CC1)N1CCN(c2ccc(Cl)cc2)CC1	0	12	2	41	51*
NC(=S)NN=C1c2cc(Cl)ccc2-c2c1cc(Cl)cc2[N+](=O)[O-]	.	.	.	47	101*
C#Cc1cccc(Nc2nc(NCc3ccccc3)nc3ccsc23)c1	0	-5	-43	4	69*
COc1ccc2c3c([nH]c2c1)[C@H](CO)N(Cc1nccs1)CC31CCN(C(=O)C2CCOCC2)CC1	0	.	-16	.	.
CC(=O)c1cccc(N(C(=O)c2ccco2)C(C(=O)NC2CCCC2)c2ccccc2F)c1 (configuration not stated)	0	-3	-3	-8	53*
COc1ccc(C(=O)/C=C2\Sc3ccccc3N2C)cc1	0	-3	-22	-25	42
CNC(=O)C[C@H]1CC[C@@H]2[C@H](COC[C@@H](O)CN2C(=O)Nc2cccc(OC)c2)O1	0	.	12	.	.
Cc1cc(C)cc(C(=O)NC(=S)Nc2ccc(-c3cc4ccccc4oc3=O)cc2)c1	0	-5	5	57*	44
O=C(Nc1ccccc1)c1cc([N+](=O)[O-])ccc1Cl	0	-6	0	-5	7
COc1ccc(C(=O)Nc2cnccn2)cc1[N+](=O)[O-]	0	-6	13	-2	6
O=C(NNc1nc2ccccc2s1)c1ccccc1F	.	-8	-28	69*	3
O=C(NCCc1ccc(Cl)cc1)c1ccc2c(c1)OCO2	0	.	-123	-57	-5
CNC(=S)N/N=C1\C(=O)c2cccc3cccc1c23	.	.	.	-62	97*
SMILES	XiGFP reactiv	CaV13 FRET inh	LGR2 antag	TROY NFkB inh	TWEAK Fn14 block
CCOC(=O)N1C/C(=C\c2ccccc2)C(=O)/C(=C/c2ccccc2)C1	0	-3	29	74*	0
COc1ccccc1C(=O)NCc1ccc(-c2nc3ccccc3s2)cc1	0	-6	-6	45	76*
CCOC(=O)/C(C#N)=C\c1cc(C)n(-c2ccccc2)c1C	.	-4	.	79*	81*
C[C@H](CO)N1C[C@H](C)[C@@H](CN(C)C(=O)c2cccc(F)c2)Oc2cc(C#CC3CCCC3)ccc2S1(=O)=O	-1	.	27	.	.
Cc1nnc(NC(=O)c2nc(S(=O)(=O)Cc3ccccc3)ncc2Cl)s1	0	-14	-29	-2	91*
O=C(Nc1ccc(N2CCN(C(=O)c3ccco3)CC2)c(Cl)c1)c1cccs1	.	0	.	35	108*
COc1cccc(Cn2c(N)c(C#N)c3nc4ccccc4nc32)c1OC	.	-5	.	65*	18
N#CC1=C(N)C(C#N)(C#N)C(c2cccnc2)C2CC(c3ccccc3)CC=C12 (configuration not stated)	.	.	.	10	61*
CN1C/C(=C/c2cccnc2)C(=O)/C(=C/c2cccnc2)C1	0	-16	4	8	65*
CCCCCCCCCCCCCCCCn1cc[n+](C)c1	0	-4	.	42	78*
O=C(/C=C/c1ccco1)Nc1scc(-c2ccccc2)c1C(=O)O	0	-5	17	15	67*
CNC(=S)Nc1ccc([N+](=O)[O-])c(C)c1	0	-14	-1	-26	68*
Cc1cc(C)cc(Oc2ccc(-c3nnc(-c4ccccc4)o3)cc2[N+](=O)[O-])c1	1	-4	.	87*	101*
O=c1c(O)cccc2cc(O)c(O)c(O)c12	0	-2	12	13	78*
CC(CNC(=O)c1cc(COc2ccc3ncccc3c2)on1)c1ccccc1 (configuration not stated)	0	-6	0	54*	60*
CN(C)P(=O)(Nc1cccc2ccccc12)Nc1cccc2ccccc12	0	-5	11	48	76*
COC(=O)c1ccc(C(=O)Nc2ccc3nc(-c4ccncc4)[nH]c3c2)cc1	0	-21	-10	-6	35
COc1ccc(NC(=O)N[C@H]2CC[C@H](CCNS(=O)(=O)c3ccccc3F)O[C@H]2CO)cc1	0	.	-6	.	.
O=C(Cn1ncc(Cl)c(Cl)c1=O)N1CCN(S(=O)(=O)c2ccc3ccccc3c2)CC1	5	-5	8	67*	97*
CCc1cc2c(=O)c(-c3ccc4c(c3)OCO4)coc2c(CN(C)C)c1O	0	-12	4	36	-12
Cc1ccc(S(=O)(=O)N(C)C[C@H]2Oc3c(cccc3N(C)C)C(=O)N([C@@H](C)CO)C[C@@H]2C)cc1	0	.	59*	.	.
O=C(Nc1nc(-c2ccc(Cl)cc2)cs1)NC1CCCCC1	2	-5	5	58*	68*
O=S(=O)(c1ccc(F)cc1)N1CCCCN2[C@H](CO)[C@@H](c3ccc(-c4ccccc4)cc3)[C@H]2C1	0	.	18	.	.
CN(C)CC#Cc1ccc([C@H]2[C@H]3CN(C(=O)Cc4cccnc4)CC(=O)N3[C@H]2CO)cc1	1	.	.	.	.
Cc1cccc2cc(-c3nc4ccc(C(=O)O)cc4[nH]3)c(=O)oc12	.	.	.	1	85*
